Converted amounts (≈) assume the structure as drawn. The source made the active and inactive calls. The calls are words filed in the database; no cut-off is given here.
Tests used:
Cytochrome P450 1A2 = Cytochrome P450 1A2 (Homo sapiens, UniProt P05177); assay: Inhibition of CYP1A2; format: ADME
Method in brief: (§1)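 Enzyme assays per CYP isoform (1A2, 2C8, 2D6, 3A4), with turnover of an appropriate fluorescent substrate as read-out; IC₅₀ reported.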

[1] = target: Peroxisome proliferator-activated receptor delta (Mus musculus, UniProt P35396); assay: Agonist activity at mouse PPAR delta
[2] = Aqueous solubility at pH 6.8; format: physicochemical
[3] = Cmax in mouse at 10 mg/kg, po; format: ADME, organism-based; set-up: dose 10 mg/kg, route oral; settings: in vivo
Method in brief: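 Mice dosed orally in 0.5% methylcellulose vehicle; plasma Cmax reported.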

[4] = target: T1, Peroxisome proliferator-activated receptor delta (Homo sapiens, UniProt Q03181); assay: Agonist activity at human PPAR delta expressed in CV1 cells by GAL4 transactivation assay
T1 sequence (Q03181 whole entry): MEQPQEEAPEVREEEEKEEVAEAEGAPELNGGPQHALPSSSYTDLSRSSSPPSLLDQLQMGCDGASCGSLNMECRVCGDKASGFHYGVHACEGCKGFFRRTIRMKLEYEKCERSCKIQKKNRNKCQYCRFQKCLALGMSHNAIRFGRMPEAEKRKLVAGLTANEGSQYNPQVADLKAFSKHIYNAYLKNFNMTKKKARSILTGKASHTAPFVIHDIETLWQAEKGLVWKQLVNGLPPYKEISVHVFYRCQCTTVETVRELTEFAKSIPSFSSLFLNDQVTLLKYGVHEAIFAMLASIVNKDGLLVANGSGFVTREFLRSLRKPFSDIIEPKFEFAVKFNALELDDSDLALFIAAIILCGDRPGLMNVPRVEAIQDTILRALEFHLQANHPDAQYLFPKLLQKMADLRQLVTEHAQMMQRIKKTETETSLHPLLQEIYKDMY

Cytochrome P450 2C8 = Cytochrome P450 2C8 (Homo sapiens, UniProt P10632); assay: Inhibition of CYP2C8; format: ADME; method in brief: as §1
Cytochrome P450 2C9 = Cytochrome P450 2C9 (Homo sapiens, UniProt P11712); assay: Inhibition of CYP2C9; format: ADME
Cytochrome P450 2D6 = Cytochrome P450 2D6 (Homo sapiens, UniProt P10635); assay: Inhibition of CYP2D6; format: ADME; method in brief: as §1
Cytochrome P450 3A4 = Cytochrome P450 3A4 (Homo sapiens, UniProt P08684); assay: Inhibition of CYP3A4; format: ADME; method in brief: as §1
Androgen receptor = Androgen receptor (Homo sapiens, UniProt P10275); assay: Displacement of [3H]dihydrotestosterone from human recombinant androgen receptor expressed in SF9 baculovirus cells
Estrogen receptor = Estrogen receptor (Mus musculus, UniProt O08537+P19785); assay: Displacement of [3H]O-estradiol from ER in Swiss mouse uteri; format: protein assay
Glucocorticoid receptor = Glucocorticoid receptor (Homo sapiens, UniProt P04150); assay: Displacement of [H]dexamethaxone from glucocorticoid receptor in HUH cells; format: cell-based
Progesterone receptor = Progesterone receptor (Homo sapiens, UniProt P06401); assay: Displacement of [3H]progesterone from progesterone receptor in T47D cells; format: cell-based
Method in brief: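 Cytosol from T47D cells incubated overnight at 4 °C with ³H-progesterone at 10 nM final, with or without compound. DMSO defined total binding and 1 µM unlabelled progesterone defined nonspecific binding. Bound and free ligand were separated on a spin plate, and the flow-through was counted by scintillation.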

[5] = target: T2, Peroxisome proliferator-activated receptor alpha (Homo sapiens) (UniProt Q07869); assay: (§2) Agonist activity at human PPAR alpha expressed in CV1 cells by GAL4 transactivation assay; format: functional, cell-based; settings: CV-1
T2 sequence (whole entry): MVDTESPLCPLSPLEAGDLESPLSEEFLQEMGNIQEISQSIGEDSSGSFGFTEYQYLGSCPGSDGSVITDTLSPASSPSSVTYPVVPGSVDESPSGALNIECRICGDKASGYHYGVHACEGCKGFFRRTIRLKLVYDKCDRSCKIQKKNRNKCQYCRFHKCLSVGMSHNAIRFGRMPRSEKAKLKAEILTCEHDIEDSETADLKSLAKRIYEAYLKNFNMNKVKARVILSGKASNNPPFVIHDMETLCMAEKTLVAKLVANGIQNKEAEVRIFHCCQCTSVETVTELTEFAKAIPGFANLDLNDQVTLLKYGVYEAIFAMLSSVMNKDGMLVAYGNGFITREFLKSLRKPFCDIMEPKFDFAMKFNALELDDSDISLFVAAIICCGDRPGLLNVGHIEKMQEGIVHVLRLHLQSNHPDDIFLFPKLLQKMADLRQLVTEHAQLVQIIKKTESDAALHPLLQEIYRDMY
Method in brief: (§3)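 CV-1 cells plated, grown overnight at 37 °C in 5% CO₂, then transfected with GAL4-fused human PPARα ligand binding domain, pFR-LUC and pRL-SV40 reporter DNAs by lipofection. After a further overnight incubation, cells were exposed to compound or vehicle overnight. Activity was read as dual-luciferase reporter signal.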

[6] = target: T3, Peroxisome proliferator-activated receptor alpha (Homo sapiens, UniProt Q07869); assay: as §2; format: functional, cell-based, CV-1; method in brief: as §3
T3 sequence (Q07869 whole entry): T2 sequence (whole entry)

[7] = target: T3, Peroxisome proliferator-activated receptor alpha; assay: Agonist activity at human PPAR alpha by FRET assay; format: functional
Method in brief: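 Human PPARα ligand binding domain (GST-tagged) association with biotin-labeled co-activator CBP; Eu-labeled anti-GST antibody and streptavidin-APC; incubated 2 h at rt in buffer with or without compound; fluorescence read at 615 or 655 nm emission, 340 nm excitation.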

[8] = target: T1, Peroxisome proliferator-activated receptor delta; assay: Agonist activity at human PPAR delta by FRET assay; format: functional
[9] = target: T4, Peroxisome proliferator-activated receptor alpha (Mus musculus) (UniProt P23204); assay: (§4) Agonist activity at mouse PPAR alpha; format: functional
T4 sequence (whole entry): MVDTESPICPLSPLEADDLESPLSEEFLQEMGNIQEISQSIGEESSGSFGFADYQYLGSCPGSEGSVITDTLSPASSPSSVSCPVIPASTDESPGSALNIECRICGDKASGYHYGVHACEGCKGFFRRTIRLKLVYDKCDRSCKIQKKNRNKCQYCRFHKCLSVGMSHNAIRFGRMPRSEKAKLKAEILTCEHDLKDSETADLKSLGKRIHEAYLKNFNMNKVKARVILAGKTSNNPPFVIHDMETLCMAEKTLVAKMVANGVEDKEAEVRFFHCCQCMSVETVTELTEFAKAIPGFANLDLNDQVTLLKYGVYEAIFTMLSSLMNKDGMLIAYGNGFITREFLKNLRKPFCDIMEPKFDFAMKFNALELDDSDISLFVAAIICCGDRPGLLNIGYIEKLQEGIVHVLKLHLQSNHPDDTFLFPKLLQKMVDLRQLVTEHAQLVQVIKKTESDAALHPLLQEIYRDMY

[10] = target: Peroxisome proliferator-activated receptor alpha (Mus musculus, UniProt P23204); assay: as §4; format: functional
Mus musculus [11] = assay: Reduction of plasma triglyceride level in male human apoA1 transgenic mouse at 10 mg/kg; format: functional, organism-based; set-up: dose 10 mg/kg
Method in brief: (§5)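 hApoA1 transgenic mice, 6 weeks old at purchase, grouped by equal baseline plasma triglyceride; oral dosing once daily for 7 days in 0.5% methylcellulose in water; bled ~24 h after last dose; plasma triglyceride and HDLc by autoanalyzer; mean ± SEM, 6-8 mice.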

Mus musculus [12] = assay: Increase of plasma HDLc level in male human apoA1 transgenic mouse at 10 mg/kg; format: functional, organism-based; set-up: dose 10 mg/kg; method in brief: as §5
Mus musculus [13] = assay: Increase of plasma HDLc level in female human apoA1 transgenic mouse at 10 mg/kg; format: functional, organism-based; set-up: dose 10 mg/kg; method in brief: as §5
Syrian golden hamster [14] = assay: Reduction of VLDL level in fat fed hyperlipidemic Golden Syrian hamster at 100 mg/kg, po after 14 days; format: functional, organism-based; set-up: dose 100 mg/kg; settings: Mesocricetus auratus
Method in brief: (§6)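 Male Syrian Golden hamsters (≤7 weeks, 120-150 g) on high fat diet plus 10% fructose drinking water; bled day 10, then dosed orally once daily by weight for 14 days; necropsy day 24; EDTA plasma lipoproteins resolved by FPLC; mean ± SEM, 10 hamsters.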

Syrian golden hamster [15] = assay: Reduction of LDL level in fat fed hyperlipidemic Golden Syrian hamster at 100 mg/kg, po after 14 days; format: functional, organism-based; set-up: dose 100 mg/kg; settings: Mesocricetus auratus; method in brief: as §6
Syrian golden hamster [16] = assay: Increase of HDL/LDL ratio in fat fed hyperlipidemic Golden Syrian hamster at 100 mg/kg, po after 14 days; format: functional, organism-based; set-up: dose 100 mg/kg; settings: Mesocricetus auratus; method in brief: as §6
Rattus norvegicus [17] = assay: Reduction of FFA level in ZDF rat at 10 mg/kg, po after 21 days; format: functional, organism-based; set-up: dose 10 mg/kg
Method in brief: (§7)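 Male ZDF rats, on chow 4-8 weeks to confirm hyperglycemia, grouped by equal baseline blood glucose; oral dosing once daily for 21 days in 0.5% methylcellulose in water; bled ~24 h after last dose; plasma FFA measured.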

Mus musculus [18] = assay: Reduction of blood glucose level in orally dosed db/db mouse at 1 mg/kg after 8 days; format: functional, organism-based; set-up: dose 1 mg/kg
Method in brief: (§8)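 Female db/db mice, on chow 3-4 weeks to confirm hyperglycemia, grouped by equal baseline blood glucose; oral dosing once daily in 0.5% methylcellulose in water; blood glucose by analyzer ~24 h after last dose; percent change vs vehicle = ((Tf/Ti)/(Vf/Vi) − 1) × 100.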

Mus musculus [19] = assay: Reduction of blood glucose level in orally dosed db/db mouse at 3 mg/kg after 8 days; format: functional, organism-based; set-up: dose 3 mg/kg; method in brief: as §8
Mus musculus [20] = assay: Reduction of blood glucose level in orally dosed db/db mouse at 10 mg/kg after 8 days; format: functional, organism-based; set-up: dose 10 mg/kg; method in brief: as §8
Rattus norvegicus [21] = assay: Reduction of FFA level in ZDF rat at 1 mg/kg, po after 21 days; format: functional, organism-based; set-up: dose 1 mg/kg; method in brief: as §7
Rattus norvegicus [22] = assay: Reduction of FFA level in ZDF rat at 3 mg/kg, po after 21 days; format: functional, organism-based; set-up: dose 3 mg/kg; method in brief: as §7
Syrian golden hamster [23] = assay: Reduction of VLDL level in fat fed hyperlipidemic Golden Syrian hamster at 10 mg/kg, po after 14 days; format: functional, organism-based; set-up: dose 10 mg/kg; settings: Mesocricetus auratus; method in brief: as §6
Syrian golden hamster [24] = assay: Reduction of LDL level in fat fed hyperlipidemic Golden Syrian hamster at 10 mg/kg, po after 14 days; format: functional, organism-based; set-up: dose 10 mg/kg; settings: Mesocricetus auratus; method in brief: as §6
Syrian golden hamster [25] = assay: Increase of HDL/LDL ratio in fat fed hyperlipidemic Golden Syrian hamster at 10 mg/kg, po after 14 days; format: functional, organism-based; set-up: dose 10 mg/kg; settings: Mesocricetus auratus; method in brief: as §6
[26] = test system: PPAR alpha (Mesocricetus auratus); assay: Agonist activity at Syrian Golden hamster PPAR alpha

Chain of Androgen receptor (P10275 whole entry): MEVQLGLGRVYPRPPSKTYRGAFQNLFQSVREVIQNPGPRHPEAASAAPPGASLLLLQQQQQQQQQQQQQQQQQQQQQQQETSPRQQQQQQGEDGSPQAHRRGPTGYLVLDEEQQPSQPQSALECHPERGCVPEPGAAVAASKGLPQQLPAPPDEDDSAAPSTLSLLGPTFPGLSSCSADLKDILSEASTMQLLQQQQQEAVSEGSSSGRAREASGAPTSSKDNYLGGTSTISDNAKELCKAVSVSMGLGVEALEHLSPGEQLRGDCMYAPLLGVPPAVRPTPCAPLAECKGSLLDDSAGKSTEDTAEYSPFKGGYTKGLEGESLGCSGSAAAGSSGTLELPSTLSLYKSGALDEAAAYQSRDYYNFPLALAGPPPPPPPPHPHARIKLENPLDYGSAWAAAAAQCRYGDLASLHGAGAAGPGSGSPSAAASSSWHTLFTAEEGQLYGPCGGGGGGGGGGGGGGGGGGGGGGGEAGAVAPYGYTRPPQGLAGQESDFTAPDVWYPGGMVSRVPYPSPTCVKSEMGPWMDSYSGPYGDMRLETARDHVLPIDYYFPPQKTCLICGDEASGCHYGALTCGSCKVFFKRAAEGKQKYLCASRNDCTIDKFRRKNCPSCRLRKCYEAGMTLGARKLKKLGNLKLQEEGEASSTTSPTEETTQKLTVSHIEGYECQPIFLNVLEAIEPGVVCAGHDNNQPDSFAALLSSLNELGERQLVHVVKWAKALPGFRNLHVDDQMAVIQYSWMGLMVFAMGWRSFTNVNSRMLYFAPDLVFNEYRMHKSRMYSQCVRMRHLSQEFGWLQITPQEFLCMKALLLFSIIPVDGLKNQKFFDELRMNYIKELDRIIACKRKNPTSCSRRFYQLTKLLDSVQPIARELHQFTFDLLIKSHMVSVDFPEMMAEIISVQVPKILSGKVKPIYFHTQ
Chain of Cytochrome P450 1A2 (P05177 whole entry, canonical isoform): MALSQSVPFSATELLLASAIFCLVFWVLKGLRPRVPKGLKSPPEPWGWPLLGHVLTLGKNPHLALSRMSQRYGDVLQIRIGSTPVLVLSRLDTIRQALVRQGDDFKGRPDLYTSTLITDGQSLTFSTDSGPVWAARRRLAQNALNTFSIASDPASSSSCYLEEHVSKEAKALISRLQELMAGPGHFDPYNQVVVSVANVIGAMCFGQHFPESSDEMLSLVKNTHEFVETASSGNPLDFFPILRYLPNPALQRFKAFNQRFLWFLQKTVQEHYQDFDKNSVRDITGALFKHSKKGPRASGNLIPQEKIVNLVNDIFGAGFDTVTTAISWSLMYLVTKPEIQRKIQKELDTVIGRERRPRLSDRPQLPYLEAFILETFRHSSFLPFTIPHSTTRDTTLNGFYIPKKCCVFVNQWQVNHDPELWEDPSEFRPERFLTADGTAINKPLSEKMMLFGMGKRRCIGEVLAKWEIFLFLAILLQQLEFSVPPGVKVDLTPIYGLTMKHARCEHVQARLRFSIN
Chain of Cytochrome P450 2D6 (P10635 whole entry): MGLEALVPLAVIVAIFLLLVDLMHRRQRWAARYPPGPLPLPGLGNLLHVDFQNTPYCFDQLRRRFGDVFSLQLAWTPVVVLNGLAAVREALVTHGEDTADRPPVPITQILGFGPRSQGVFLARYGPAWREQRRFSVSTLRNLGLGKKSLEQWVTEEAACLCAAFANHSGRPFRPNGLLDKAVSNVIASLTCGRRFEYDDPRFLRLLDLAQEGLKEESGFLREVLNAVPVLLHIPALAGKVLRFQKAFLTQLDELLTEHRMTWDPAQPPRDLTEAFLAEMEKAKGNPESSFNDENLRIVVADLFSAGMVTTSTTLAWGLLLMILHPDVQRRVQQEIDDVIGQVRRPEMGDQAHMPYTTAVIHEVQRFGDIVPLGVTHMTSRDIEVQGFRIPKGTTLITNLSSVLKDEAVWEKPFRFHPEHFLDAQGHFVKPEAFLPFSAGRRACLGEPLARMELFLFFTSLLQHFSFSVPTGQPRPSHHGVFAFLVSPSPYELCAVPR
Chain of Glucocorticoid receptor (P04150 whole entry): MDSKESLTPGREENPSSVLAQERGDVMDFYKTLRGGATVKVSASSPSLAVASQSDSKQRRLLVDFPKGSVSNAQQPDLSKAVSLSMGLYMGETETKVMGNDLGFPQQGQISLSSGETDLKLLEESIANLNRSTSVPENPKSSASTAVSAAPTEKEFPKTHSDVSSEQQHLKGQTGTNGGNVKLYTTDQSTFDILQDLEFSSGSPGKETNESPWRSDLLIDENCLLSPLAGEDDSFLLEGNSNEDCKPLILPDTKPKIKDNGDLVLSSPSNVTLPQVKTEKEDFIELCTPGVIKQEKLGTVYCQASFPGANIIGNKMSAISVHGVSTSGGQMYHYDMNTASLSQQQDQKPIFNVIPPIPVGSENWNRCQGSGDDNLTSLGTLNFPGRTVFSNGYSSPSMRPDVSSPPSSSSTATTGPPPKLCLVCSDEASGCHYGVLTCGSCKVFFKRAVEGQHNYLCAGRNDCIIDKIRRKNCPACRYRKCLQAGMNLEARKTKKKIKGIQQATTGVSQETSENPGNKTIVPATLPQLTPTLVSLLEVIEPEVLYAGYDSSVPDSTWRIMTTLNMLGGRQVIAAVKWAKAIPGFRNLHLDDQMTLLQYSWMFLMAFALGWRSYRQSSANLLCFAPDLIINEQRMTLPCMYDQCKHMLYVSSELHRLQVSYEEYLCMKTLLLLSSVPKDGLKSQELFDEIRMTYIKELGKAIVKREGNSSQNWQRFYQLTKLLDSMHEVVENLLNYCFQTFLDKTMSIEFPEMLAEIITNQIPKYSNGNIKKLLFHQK
Chain of Progesterone receptor (P06401 whole entry): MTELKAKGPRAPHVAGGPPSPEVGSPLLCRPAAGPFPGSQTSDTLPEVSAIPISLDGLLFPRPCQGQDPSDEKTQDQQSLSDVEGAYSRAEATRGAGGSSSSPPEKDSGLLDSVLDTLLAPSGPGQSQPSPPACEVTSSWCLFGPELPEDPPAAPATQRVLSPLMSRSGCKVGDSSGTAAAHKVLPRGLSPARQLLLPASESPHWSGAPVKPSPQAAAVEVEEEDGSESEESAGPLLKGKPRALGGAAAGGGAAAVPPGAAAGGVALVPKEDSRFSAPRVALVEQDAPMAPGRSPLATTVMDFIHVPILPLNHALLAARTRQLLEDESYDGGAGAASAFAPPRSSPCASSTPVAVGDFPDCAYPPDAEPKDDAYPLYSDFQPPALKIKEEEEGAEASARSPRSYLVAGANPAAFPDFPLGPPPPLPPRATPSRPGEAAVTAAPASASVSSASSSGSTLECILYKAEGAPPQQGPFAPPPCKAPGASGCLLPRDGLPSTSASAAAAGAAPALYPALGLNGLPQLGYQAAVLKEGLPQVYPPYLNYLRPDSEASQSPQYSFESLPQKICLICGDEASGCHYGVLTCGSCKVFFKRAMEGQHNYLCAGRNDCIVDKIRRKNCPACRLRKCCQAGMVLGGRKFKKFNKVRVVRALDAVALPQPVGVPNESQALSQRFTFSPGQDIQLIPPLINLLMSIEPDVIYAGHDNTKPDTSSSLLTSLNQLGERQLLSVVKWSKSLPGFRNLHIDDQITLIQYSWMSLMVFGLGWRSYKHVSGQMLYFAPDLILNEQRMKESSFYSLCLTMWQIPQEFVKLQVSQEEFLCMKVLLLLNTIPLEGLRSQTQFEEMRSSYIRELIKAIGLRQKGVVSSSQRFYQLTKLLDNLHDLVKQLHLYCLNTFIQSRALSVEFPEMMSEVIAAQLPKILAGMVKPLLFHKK
Chain of Cytochrome P450 2C9 (P11712 whole entry): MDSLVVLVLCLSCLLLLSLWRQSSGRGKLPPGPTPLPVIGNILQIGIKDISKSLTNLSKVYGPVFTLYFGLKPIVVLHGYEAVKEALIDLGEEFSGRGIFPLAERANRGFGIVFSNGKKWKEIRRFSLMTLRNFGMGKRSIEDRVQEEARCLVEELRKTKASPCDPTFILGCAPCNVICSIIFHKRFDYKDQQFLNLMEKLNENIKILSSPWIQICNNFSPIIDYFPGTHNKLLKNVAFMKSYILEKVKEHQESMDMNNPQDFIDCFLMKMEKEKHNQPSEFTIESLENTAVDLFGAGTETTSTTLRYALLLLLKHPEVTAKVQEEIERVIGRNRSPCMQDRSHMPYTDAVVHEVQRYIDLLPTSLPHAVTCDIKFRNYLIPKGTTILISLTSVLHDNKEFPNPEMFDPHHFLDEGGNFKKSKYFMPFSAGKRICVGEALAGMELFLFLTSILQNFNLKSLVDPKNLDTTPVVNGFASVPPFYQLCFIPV
Chain of Cytochrome P450 3A4 (P08684 whole entry): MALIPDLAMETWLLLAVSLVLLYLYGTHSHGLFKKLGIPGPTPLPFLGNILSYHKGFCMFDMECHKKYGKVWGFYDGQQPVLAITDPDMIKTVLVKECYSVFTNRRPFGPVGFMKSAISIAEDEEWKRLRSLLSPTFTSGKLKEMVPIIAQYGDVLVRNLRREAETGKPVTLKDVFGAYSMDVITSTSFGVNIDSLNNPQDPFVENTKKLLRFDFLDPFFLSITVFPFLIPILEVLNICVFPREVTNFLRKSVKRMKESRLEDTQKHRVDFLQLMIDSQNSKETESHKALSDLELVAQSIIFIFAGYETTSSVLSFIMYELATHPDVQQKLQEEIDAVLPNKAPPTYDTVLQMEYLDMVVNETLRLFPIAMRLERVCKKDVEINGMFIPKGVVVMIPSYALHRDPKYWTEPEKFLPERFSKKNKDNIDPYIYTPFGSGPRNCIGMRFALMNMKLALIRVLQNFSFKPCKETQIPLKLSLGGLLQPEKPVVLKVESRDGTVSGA

## O=C(O)C[C@@H]1CCc2cc(OCCCOc3ccc(-c4nc5c(s4)CCCC5)cc3)ccc21
Cytochrome P450 1A2
  IC50: > 10 µM
[1]
  EC50: 0.084 µM
[2]
  solubility: 31 µM (≈ 14.4 µg/mL)
[3]
  Cmax: 20 µM
[4]
  EC50: 0.04 µM
Cytochrome P450 2C8
  IC50: > 10 µM
Cytochrome P450 2C9
  IC50: > 10 µM
Cytochrome P450 2D6
  IC50: > 10 µM
Cytochrome P450 3A4
  IC50: > 10 µM
Androgen receptor
  EC50: > 10 µM
Estrogen receptor
  EC50: > 10 µM
Glucocorticoid receptor
  EC50: > 10 µM
Progesterone receptor
  EC50: > 10 µM
[5]
  Activity: 100%
[6]
  EC50: 0.152 µM
[7]
  EC50: 0.391 µM
[8]
  EC50: 0.0022 µM
[9]
  Activity: 28%
[10]
  EC50: > 10 µM

## Cc1cc(SCc2sc(-c3ccc(C(F)(F)F)cc3)nc2C)ccc1OCC(=O)O
Mus musculus [11]
  Activity: Dose-dependent effect
Mus musculus [12]
  Activity: Dose-dependent effect
Mus musculus [13]
  Activity: Active

## CC(C)OC(=O)C(C)(C)Oc1ccc(C(=O)c2ccc(Cl)cc2)cc1
Syrian golden hamster [14]
  Activity: Active
Syrian golden hamster [15]
  Activity: Active
Syrian golden hamster [16]
  Activity: Active

## CN(CCOc1ccc(CC2SC(=O)NC2=O)cc1)c1ccccn1 (centres undefined)
Rattus norvegicus [17]
  Activity: Active
Mus musculus [18]
  Activity: Dose-dependent effect
Mus musculus [19]
  Activity: Dose-dependent effect
Mus musculus [20]
  Activity: Dose-dependent effect

## CCCc1cc(C2=NC3OCCCC3S2)ccc1OCCCOc1ccc2c(c1)CC[C@H]2CC(=O)O (some centres undefined)
Mus musculus [11]
  Activity: Dose-dependent effect
Mus musculus [12]
  Activity: Dose-dependent effect
Mus musculus [13]
  Activity: Active
Rattus norvegicus [21]
  Activity: Active
Rattus norvegicus [22]
  Activity: Active
Syrian golden hamster [23]
  Activity: Active
Syrian golden hamster [24]
  Activity: Active
Syrian golden hamster [25]
  Activity: Active
Mus musculus [18]
  Activity: Dose-dependent effect
Mus musculus [19]
  Activity: Dose-dependent effect
Mus musculus [20]
  Activity: Dose-dependent effect
Estrogen receptor
  EC50: > 10 µM
[5]
  Activity: 88%
[9]
  Activity: 25%
[26]
  Activity: 100%

From ChEMBL document CHEMBL1142242, “Indanylacetic acid derivatives carrying 4-thiazolyl-phenoxy tail groups, a new class of potent PPAR alpha/gamma/delta pan agonists: synthesis, structure-activity relationship, and in vivo efficacy” (J Med Chem, 2007)
